Screening data from PubChem BioAssay.
KCNQ1 block = inhibitors of human KCNQ1 potassium channel; P51787; B-score at 10 µM; 1.3% of 310,000 active; CHO-K1 KCNQ1, FluxOR thallium flux fluorescence; stronger effect = higher value;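 active = compounds whose thallium flux B-score, printed positive for inhibition, exceeds three library SD while starting fluorescence stays within three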;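 note: channel opened by potassium depolarization with thallium stimulus after 20 min compound exposure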
KCNK3 inh = human KCNK3 channel inhibition, primary screen. O14649. CHO-KCNK3 thallium flux, FluxOR fluorescence; stronger effect = lower value. B-score at 10 µM. 0.84% of 340,000 active. AID 602410;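 active = B-score under library mean minus 4 SD, starting fluorescence ratio at most library mean plus 5 SD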;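 note: more negative B-score means stronger inhibition of thallium flux through KCNK3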
Kir21 block = Kir2.1 (mouse) channel inhibition; 0.85% of 310,000 active; HEK293-Kir2.1, FluxOR thallium flux fluorescence; stronger effect = lower value; B-score at 10 µM; AID 1672;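 active = fluorescence ratio B-score at or below minus 3 SD of library scores, with starting-brightness B-score within 2 SD, cut at about -4.2 in these data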;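 note: channel flux triggered by added potassium and thallium sulfate stimulus; B-score of peak minus minimum fluorescence over baseline after thallium stimulus; more negative B-score means stronger Kir2.1 block with less thallium influx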
KCNQ1 act = human KCNQ1 channel potentiation or activation. P51787. CHO-K1 KCNQ1, thallium flux FluxOR fluorescence; stronger effect = higher value. B-score at 10 µM. 0.35% of 310,000 active. AID 2648;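 active = fluorescence ratio B-score, a plate-corrected score, at least three library SD, with initial intensity B-score within 5 SD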
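Medium – assay buffer, equal DMSO in all wells · Material – CHO-K1 cell line with stable KCNQ1 potassium channel expression · Signal – kinetic FluxOR thallium fluorescence, 10-s 1-Hz baseline, 110-s post-stimulus read · Compound – single concentration per compound, DMSO matched to controls · Schedule – 37 °C overnight plating, 90-min dark dye load, 20-min compound pretreatment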
hERG protect = shields human hERG channel from block by proarrhythmic agents. Q12809. CHO-hERG, FluxOR thallium flux, dofetilide IC70 present. activation (rescue from dofetilide block), less the hit threshold, % at 10 µM. 0.51% of 310,000 active. AID 1511;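 active = activation above the mean of controls blocked by dofetilide plus 5 SD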;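 note: thallium influx through hERG after potassium depolarization seen as dye fluorescence rise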
KCNK9 block = inhibitors of human KCNK9 two-pore domain potassium channel | Q9NPC2 | HEK293 KCNK9, FluxOR thallium flux fluorescence; stronger effect = lower value | B-score at 10 µM | 1.2% of 310,000 active;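 active = ratio B-score over 3 SD below the library mean, with starting fluorescence within 5 SD of its mean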;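 note: negative B-score means less thallium flux so channel inhibition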
Target sequence (Q9NPC2 whole entry, looked up, the tested form may be a part): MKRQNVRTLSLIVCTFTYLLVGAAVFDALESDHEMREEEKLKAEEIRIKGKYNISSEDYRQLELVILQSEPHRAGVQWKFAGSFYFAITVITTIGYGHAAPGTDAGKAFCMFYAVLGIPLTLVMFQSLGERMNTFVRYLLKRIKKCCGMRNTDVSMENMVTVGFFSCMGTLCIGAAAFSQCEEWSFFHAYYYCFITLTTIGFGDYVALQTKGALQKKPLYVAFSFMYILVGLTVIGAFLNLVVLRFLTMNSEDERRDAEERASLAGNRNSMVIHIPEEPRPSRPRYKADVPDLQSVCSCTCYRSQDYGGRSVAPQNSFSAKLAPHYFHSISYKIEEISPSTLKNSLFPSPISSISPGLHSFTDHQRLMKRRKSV
The depositor's hits bear a star; i = inactive; . = not tested or not shown. This is a sample that favours compounds with a hit; in the whole collection about 3.8% have one here.

SMILES	KCNQ1 block	KCNK3 inh	Kir21 block	KCNQ1 act	hERG protect	KCNK9 block
CS(=O)(=O)N1CCc2cc(NC(=O)c3ccc(Cl)cc3Cl)ccc21	i	i	-1.9	i	-2	i
Cc1[nH]n(-c2ccccc2)c(=O)c1N=Nc1ccc(C(N)=O)cc1	i	i	-0.16	i	10*	i
CN(C)C(=O)CN1C(=O)C2CC=C(Cl)CC2C1=O (configuration not stated)	i	i	0.69	i	-10	i
COc1ccc(-c2nn(-c3ccccc3)cc2/C=C/C(=O)N2CCN(c3ccccn3)CC2)cc1	6*	i	0.67	i	-33	i
O=c1c2ccccc2[nH]c(=S)n1CCC1=CCCCC1	i	i	-0.69	26*	11*	i
CCN(C(=O)COc1ccc(N(C)S(=O)(=O)c2ccc(NC(C)=O)cc2)cc1)C1CCCCC1	.	-8.7*	.	.	.	.
COc1ccc(CNCC(O)(c2ccccc2)c2ccccc2)cc1OC	i	i	-0.84	i	-9	i
N#Cc1nc(Cc2ccccc2)oc1N1CCN(c2ccccc2)CC1	i	i	-0.23	i	-12	-7*
O=C(CCCCCNC(=S)Nc1ccccc1)C[N+](=O)[O-]	i	i	0.09	i	-10	i
Cc1nn(-c2ccccc2)c(C)c1/C=N/NC(=O)CSc1nnc(SCc2ccccc2Cl)s1	6*	i	0.73	i	-13	i
CN(C)S(=O)(=O)c1cccc(NC(=O)COC(=O)/C=C/c2ccc([N+](=O)[O-])cc2)c1	i	i	-1	i	8.1*	i
Cc1ccccc1-c1nc(CN2CCC(C(=O)N3CCN(c4ccccn4)CC3)CC2)c(C)o1	i	i	-0.54	i	-7	i
COc1ccc(Cl)cc1NC(=S)NCCSc1ccc(C)cc1	i	i	-0.04	i	-8	-8.1*
Cc1onc(-c2ccccc2)c1CNS(=O)(=O)c1ccccc1	i	i	-2.8	i	-9	i
CCCCOC(=O)c1ccc(NC(=O)/C=C/c2cccs2)cc1	13*	i	-0.2	i	-14	i
Cc1cccc(Nc2nc(N)c([N+](=O)[O-])c(NCc3ccccc3)n2)c1	7*	i	-2.2	i	-8	i
COCCCN1C(=O)C(=O)/C(=C(/O)c2ccc(S(=O)(=O)N3CCOCC3)cc2)C1c1ccc(C(C)C)cc1 (configuration not stated)	i	i	0.96	i	-6	i
CC12CN3CC(C)(CN(C1)C3c1ccccc1F)C2 (configuration not stated)	i	i	0.92	i	-3	i
Clc1ccc2[nH]c3c(NCCN4CCOCC4)ncnc3c2c1	i	i	-1.1	i	-17	i
CCCc1ccc(C2C3=C(CC(C)(C)CC3=O)NC3=C2C(=O)c2ccccc23)cc1 (configuration not stated)	9*	i	-2.1	i	-9	i
Cc1cccc(NC(=O)C(=O)NNC(=O)c2ccc(C(C)(C)C)cc2)c1	i	i	-0.36	73*	37*	i
N=c1n(Cc2ccccc2)c2ccccc2n1CC(O)COc1ccccc1 (configuration not stated)	i	i	-7.1*	i	-23	i
O=[N+]([O-])c1c(NCCCO)cc(Sc2nc3ccccc3s2)c2nonc12	i	i	1.1	i	-12	i
N#C/C(=C(/O)CCl)c1nc(-c2ccccc2)cs1	i	i	-0.01	i	-14	i
CC(=O)c1ccc(NC(=O)Nc2ccc([N+](=O)[O-])cc2)cc1	7*	i	-1.1	i	-19	i
SMILES	KCNQ1 block	KCNK3 inh	Kir21 block	KCNQ1 act	hERG protect	KCNK9 block
CCOc1ccc(N(C)S(=O)(=O)c2ccc(-c3cc(C)no3)s2)cc1	i	i	0.65	i	-6	i
CC(=O)N/C(=C/c1ccc2c(c1)OCO2)C(=O)O	i	i	2	9*	-8	i
O=c1[nH]c(=S)[nH]c2sc3c(c12)CCCCCC3	i	i	-1.1	10*	-3	i
CCOc1ccc(OCCN2C(=O)NC(Cc3c[nH]c4ccccc34)C2=O)cc1 (configuration not stated)	i	i	0.04	i	-20	i
CN(Cc1ccccc1)C(=O)C1CCCN(Cc2ccc(Cl)cc2)C1 (configuration not stated)	i	i	-4.2*	i	-4	i
CCC1CCCCN1C(=O)CCCOc1ccccc1 (configuration not stated)	i	i	-2	i	-10	i
OC(c1cc(-c2ccc(Cl)cc2)nc2ccccc12)C1CCCCN1 (configuration not stated)	i	i	-5.4*	i	-15	i
O=C(CN1CCN(Cc2ccccc2)CC1)Nc1ccc(Br)cc1	i	i	-0.49	i	-9	i
CC(CCC(=O)O)C1CC[C@@]2(C)C3C(=O)CC4C(C)(C)C(O)CC[C@]4(C)C3C(=O)C[C@]12C (some centres not stated)	i	i	0.84	i	-7	i
Oc1c(C=Nc2ccc(Cl)cn2)sc2ccccc12	i	i	0	i	-13	i
COc1cc(NC(=O)c2cc(-c3cccnc3)nc3ccc(C)cc23)c(OC)cc1Cl	i	.	-2.2	i	6.5*	i
C=CCOc1c(Br)cc(/C=N/NC(N)=O)cc1OC	i	i	0.88	i	-6	i
NC(=O)c1ccc(NC(=O)CN2CCN(Cc3ccccc3)CC2)cc1	i	i	0.53	i	-2	i
N#Cc1cc(-c2ccc(Cl)cc2)cn(Cc2c(Cl)cccc2Cl)c1=O	i	i	-0.15	i	-9	i
CCc1nc(C)cn1S(=O)(=O)c1cc(C)c(OC)c(C)c1C	i	i	-5.6*	i	-12	i
CC1(C)CC(=O)C2=C(C1)N(CC1CCCO1)C(=O)C2(NC(=O)c1cccnc1)C(F)(F)F (configuration not stated)	i	i	1.6	i	-10	i
O=C(NC1CCCC1)C(c1ccc(F)cc1)N(Cc1ccccc1Cl)C(=O)CCl (configuration not stated)	i	i	-0.37	i	-4	i
CCc1noc(C)c1C(=O)Nc1sc(C(=O)N(C)C)c(C)c1C#N	i	i	0.93	i	-8	i
C/C(=N\NC(=O)c1cccc(F)c1)c1ccc(Br)s1	i	i	-0.01	11*	-6	i
COc1ccc(N2C3=C(CC4=C2CCCC4=O)C(=O)CCC3)cc1	i	i	-1.2	i	-11	-6.6*
CCCCCc1cc(OC)cc2c1C(=O)OC(C)(C)O2	.	-11*	.	.	.	.
CCCCCCc1cc2cc(C(=O)Nc3ccc(OC)cc3)c(=O)oc2cc1O	i	i	0.06	i	0	i
